Test results published in ChEMBL document CHEMBL3286180, “Efficacious inhaled PDE4 inhibitors with low emetic potential and long duration of action for the treatment of COPD” (J Med Chem, 2014).
In brackets after ≈: the same amount, converted by molar mass. Activity calls are given as the source filed them. The rule behind the calls is not given here.

Legend:
Rattus norvegicus [1] = experiment: Antiinflammatory activity in Sprague-Dawley rat assessed as inhibition of LPS-induced bronchoalveolar lavage neutrophils measured as terminal lung concentration at 0.1 mg/ml, inhalation administered as […] treated 12 hrs before LPS; format: functional
Method in brief: (§1)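 Duration protocol: rats received a nose-only inhalation of nebulized aqueous compound solution 12 h before LPS challenge. Dose is expressed as mg/mL nebulizer concentration. Readout was LPS-induced pulmonary neutrophilia, with terminal lung concentration (nM) measured. Groups held 8−10 animals per treatment.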

Rattus norvegicus [2] = experiment: Antiinflammatory activity in Sprague-Dawley rat assessed as inhibition of LPS-induced bronchoalveolar lavage neutrophils measured as terminal lung concentration at 0.3 mg/ml, inhalation administered as nebulized suspension treated 12 hrs before LPS; format: functional; details: in the assay text read “nebulized solution” for “nebulized suspension”; method in brief: as §1
[3] = Fraction unbound in human plasma; format: ADME, cell-free
[4] = target: T1, 3',5'-cyclic-AMP phosphodiesterase 4B (Rattus norvegicus, UniProt P14646)
T1 sequence (P14646 whole entry): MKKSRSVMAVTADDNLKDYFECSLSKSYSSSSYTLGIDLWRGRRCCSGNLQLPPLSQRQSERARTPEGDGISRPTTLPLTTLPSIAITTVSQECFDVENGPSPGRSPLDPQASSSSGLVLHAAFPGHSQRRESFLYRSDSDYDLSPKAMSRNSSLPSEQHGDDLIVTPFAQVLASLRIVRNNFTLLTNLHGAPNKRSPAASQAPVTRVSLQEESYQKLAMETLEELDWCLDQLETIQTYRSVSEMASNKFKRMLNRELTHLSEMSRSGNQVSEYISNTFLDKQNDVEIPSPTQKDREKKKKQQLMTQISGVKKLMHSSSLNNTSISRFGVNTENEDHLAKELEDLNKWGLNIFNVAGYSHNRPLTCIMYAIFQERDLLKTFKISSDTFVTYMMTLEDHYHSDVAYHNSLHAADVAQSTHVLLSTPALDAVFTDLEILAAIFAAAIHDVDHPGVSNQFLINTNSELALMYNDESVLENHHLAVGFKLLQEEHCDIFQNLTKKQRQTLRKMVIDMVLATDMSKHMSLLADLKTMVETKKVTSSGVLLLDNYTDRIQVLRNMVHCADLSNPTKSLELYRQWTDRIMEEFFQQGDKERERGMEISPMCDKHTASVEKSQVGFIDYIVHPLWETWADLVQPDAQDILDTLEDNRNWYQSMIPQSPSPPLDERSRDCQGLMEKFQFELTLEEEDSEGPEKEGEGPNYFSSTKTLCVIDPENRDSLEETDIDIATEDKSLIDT

[5] = Lipophilicity, log K of the compound; format: physicochemical; details: octanol/water
Rattus norvegicus [6] = experiment: Antiinflammatory activity in nasally dosed Sprague-Dawley rat assessed as inhibition of LPS-induced bronchoalveolar lavage neutrophils measured as lung deposited dose administered as […]; format: functional
Method in brief: (§2)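 ED80 was derived from the nose-only nebulized-solution dose response in rats dosed 30 min before LPS challenge, with neutrophilia as the readout. ED80 is given as nebulizer concentration, as the matching terminal total lung concentration, and as lung deposited dose estimated from measured filter sample and terminal lung levels.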

Blood [7] = experiment: tissue or blood; details: Rattus norvegicus, 20 h, read-out: pIC50 (converted)
[8] = Intrinsic clearance in rat hepatocytes measured per 10^6 cells; format: ADME, cell-based, Hepatocyte; details: read-out: CLH
[9] = Lipophilicity, log D of the compound; format: physicochemical; details: octanol/water
Rattus norvegicus [10] = experiment: Antiinflammatory activity in Sprague-Dawley rat assessed as inhibition of LPS-induced bronchoalveolar lavage neutrophils at 0.03 mg/ml, inhalation administered as nebulized suspension; format: functional, organism-based
Method in brief: (§3)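 Rats were given the compound as an aqueous nebulized aerosol by nose-only inhalation 30 min before LPS challenge. Dose is expressed as mg/mL nebulizer concentration. Lung neutrophilia was the readout, and terminal lung concentration (nM) was measured. Groups held 8−10 animals per treatment.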

Rattus norvegicus [11] = experiment: Antiinflammatory activity in nasally dosed Sprague-Dawley rat assessed as inhibition of LPS-induced bronchoalveolar lavage neutrophils measured as lung concentration administered as […]; format: functional; method in brief: as §2
[12] = Clearance in dog; format: ADME, organism-based, Canis lupus familiaris; details: in vivo
[13] = Volume of distribution at steady state in dog; format: ADME, organism-based, Canis lupus familiaris; details: in vivo, read-out: Vdss
Rattus norvegicus [14] = experiment: Antiinflammatory activity in Sprague-Dawley rat assessed as inhibition of LPS-induced bronchoalveolar lavage neutrophils measured as terminal lung concentration at 0.01 mg/ml, inhalation administered as nebulized suspension; format: functional; method in brief: as §3
[15] = Intrinsic clearance in human liver microsomes; format: ADME; details: read-out: CLH
[16] = Half life in rat at 1 mg/kg, it; format: ADME, organism-based; design: dose 1 mg/kg, route endotracheal; details: in vivo, inhaled or intranasal
Method in brief: (§4)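 Rat pharmacokinetics were run at 1 mg/kg, given iv or by intratracheal instillation, with 2−3 animals per study.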

Rattus norvegicus [17] = experiment: Antiinflammatory activity in Sprague-Dawley rat assessed as inhibition of LPS-induced bronchoalveolar lavage neutrophils measured as terminal lung concentration at 0.03 mg/ml, inhalation administered as nebulized suspension; format: functional; method in brief: as §3
[18] = target: Voltage-gated inwardly rectifying potassium channel KCNH2 (Homo sapiens, UniProt Q12809); experiment: Inhibition of human ERG
[19] = Aqueous solubility of the compound at pH 7.4; format: physicochemical; details: aqueous medium
Rattus norvegicus [20] = experiment: Apparent volume of distribution in rat at 1 mg/kg, iv; format: ADME, organism-based; design: dose 1 mg/kg, route intravenous; details: in vivo; method in brief: as §4
[21] = Volume of distribution at steady state in rat at 1 mg/kg, iv; format: ADME, organism-based; design: dose 1 mg/kg, route intravenous; details: in vivo, read-out: Vdss
[22] = Oral bioavailability in rat at 1 mg/kg; format: ADME, organism-based; details: in vivo
Rattus norvegicus [23] = experiment: Antiinflammatory activity in Sprague-Dawley rat assessed as inhibition of LPS-induced bronchoalveolar lavage neutrophils at 0.01 mg/ml, inhalation administered as nebulized suspension; format: functional; method in brief: as §3
[24] = Fraction unbound in rat plasma; format: ADME, cell-free
Rattus norvegicus [25] = experiment: Antiinflammatory activity in nasally dosed Sprague-Dawley rat assessed as inhibition of LPS-induced bronchoalveolar lavage neutrophils measured as nebulizer concentration administered as […]; format: functional; method in brief: as §2
Blood [26] = experiment: Antiinflammatory activity in human whole blood assessed as inhibition of LPS-induced TNFalpha production after 20 hrs by ELISA; format: functional, tissue-based
Rattus norvegicus [27] = experiment: Antiinflammatory activity in Sprague-Dawley rat assessed as inhibition of LPS-induced bronchoalveolar lavage neutrophils measured as terminal lung concentration at 0.003 mg/ml, inhalation administered as nebulized suspension; format: functional; method in brief: as §3
[28] = Oral bioavailability in dog; format: ADME, organism-based, Canis lupus familiaris; details: in vivo
[29] = target: 3',5'-cyclic-AMP phosphodiesterase 4A (Homo sapiens, UniProt P27815); experiment: Inhibition of human PDE4A1A using [3H]cAMP by packard topcount scintillation counting analysis
Rattus norvegicus [30] = experiment: Antiinflammatory activity in Sprague-Dawley rat assessed as inhibition of LPS-induced bronchoalveolar lavage neutrophils measured as terminal lung concentration at 0.1 mg/ml, inhalation administered as nebulized suspension; format: functional; method in brief: as §3
[31] = Clearance in rat at 1 mg/kg, iv; format: ADME, organism-based; design: dose 1 mg/kg, route intravenous; details: in vivo; method in brief: as §4
[32] = Half life in rat at 1 mg/kg, iv; format: ADME, organism-based; design: dose 1 mg/kg, route intravenous; details: in vivo; method in brief: as §4
Rattus norvegicus [33] = experiment: Antiinflammatory activity in Sprague-Dawley rat assessed as inhibition of LPS-induced bronchoalveolar lavage neutrophils at 0.1 mg/ml, inhalation administered as nebulized suspension; format: functional, organism-based; method in brief: as §3
[34] = Apparent volume of distribution in dog; format: ADME, organism-based, Canis lupus familiaris; details: in vivo, read-out: Vz/F
Rattus norvegicus [35] = experiment: Antiinflammatory activity in Sprague-Dawley rat assessed as inhibition of LPS-induced bronchoalveolar lavage neutrophils measured as LPS duration at 0.1 mg/ml, inhalation administered as nebulized suspension; format: functional, organism-based; method in brief: as §1
[36] = Half life in dog; format: ADME, organism-based, Canis lupus familiaris; details: in vivo
PBMC = experiment: Antiinflammatory activity in human PBMC assessed as inhibition of LPS-induced TNFalpha production after 20 hrs by fluorescence linked immunosorbant assay; format: functional, cell-based
Rattus norvegicus [37] = experiment: Antiinflammatory activity in Sprague-Dawley rat assessed as inhibition of LPS-induced bronchoalveolar lavage neutrophils measured as terminal lung concentration at 0.03 mg/ml, inhalation administered as […] treated 12 hrs before LPS; format: functional; method in brief: as §1
Cytochrome P450 3A4 = Cytochrome P450 3A4 (Homo sapiens, UniProt P08684); experiment: Inhibition of CYP3A4 (unknown origin); format: ADME
CYP (isoform not stated) = experiment: Time dependent inhibition of CYP (unknown origin) at 50 uM; format: ADME; details: human; read-out: TDI
Rattus norvegicus [38] = experiment: Antiinflammatory activity in Sprague-Dawley rat assessed as inhibition of LPS-induced bronchoalveolar lavage neutrophils measured as LPS duration at 0.01 mg/ml, inhalation administered as nebulized suspension; format: functional, organism-based; details: 0.1 mg/ml, in the assay text read “0.1 mg/ml” for “0.01 mg/ml”; method in brief: as §1
Cytochrome P450 2C19 = Cytochrome P450 2C19 (Homo sapiens, UniProt P33261); experiment: Inhibition of CYP2C19 (unknown origin); format: ADME
Cytochrome P450 2D6 = Cytochrome P450 2D6 (Homo sapiens, UniProt P10635); experiment: Inhibition of CYP2D6 (unknown origin); format: ADME
Cytochrome P450 2C9 = Cytochrome P450 2C9 (Homo sapiens, UniProt P11712); experiment: Inhibition of CYP2C9 (unknown origin); format: ADME
Sequence of Cytochrome P450 2C9 (P11712 whole entry): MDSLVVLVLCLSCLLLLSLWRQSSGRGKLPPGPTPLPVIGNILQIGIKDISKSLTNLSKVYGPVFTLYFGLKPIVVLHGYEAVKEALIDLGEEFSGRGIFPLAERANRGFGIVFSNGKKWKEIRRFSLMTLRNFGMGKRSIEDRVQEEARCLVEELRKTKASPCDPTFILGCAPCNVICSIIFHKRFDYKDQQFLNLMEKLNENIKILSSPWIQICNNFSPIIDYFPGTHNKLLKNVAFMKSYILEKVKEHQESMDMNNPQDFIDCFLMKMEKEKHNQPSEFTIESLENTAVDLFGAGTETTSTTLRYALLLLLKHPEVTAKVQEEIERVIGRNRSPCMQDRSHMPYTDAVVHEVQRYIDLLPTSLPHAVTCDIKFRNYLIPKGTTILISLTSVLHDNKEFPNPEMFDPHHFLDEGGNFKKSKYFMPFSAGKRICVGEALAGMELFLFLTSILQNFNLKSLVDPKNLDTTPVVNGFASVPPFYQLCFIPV

Sequence of Voltage-gated inwardly rectifying potassium channel KCNH2 (Q12809 whole entry): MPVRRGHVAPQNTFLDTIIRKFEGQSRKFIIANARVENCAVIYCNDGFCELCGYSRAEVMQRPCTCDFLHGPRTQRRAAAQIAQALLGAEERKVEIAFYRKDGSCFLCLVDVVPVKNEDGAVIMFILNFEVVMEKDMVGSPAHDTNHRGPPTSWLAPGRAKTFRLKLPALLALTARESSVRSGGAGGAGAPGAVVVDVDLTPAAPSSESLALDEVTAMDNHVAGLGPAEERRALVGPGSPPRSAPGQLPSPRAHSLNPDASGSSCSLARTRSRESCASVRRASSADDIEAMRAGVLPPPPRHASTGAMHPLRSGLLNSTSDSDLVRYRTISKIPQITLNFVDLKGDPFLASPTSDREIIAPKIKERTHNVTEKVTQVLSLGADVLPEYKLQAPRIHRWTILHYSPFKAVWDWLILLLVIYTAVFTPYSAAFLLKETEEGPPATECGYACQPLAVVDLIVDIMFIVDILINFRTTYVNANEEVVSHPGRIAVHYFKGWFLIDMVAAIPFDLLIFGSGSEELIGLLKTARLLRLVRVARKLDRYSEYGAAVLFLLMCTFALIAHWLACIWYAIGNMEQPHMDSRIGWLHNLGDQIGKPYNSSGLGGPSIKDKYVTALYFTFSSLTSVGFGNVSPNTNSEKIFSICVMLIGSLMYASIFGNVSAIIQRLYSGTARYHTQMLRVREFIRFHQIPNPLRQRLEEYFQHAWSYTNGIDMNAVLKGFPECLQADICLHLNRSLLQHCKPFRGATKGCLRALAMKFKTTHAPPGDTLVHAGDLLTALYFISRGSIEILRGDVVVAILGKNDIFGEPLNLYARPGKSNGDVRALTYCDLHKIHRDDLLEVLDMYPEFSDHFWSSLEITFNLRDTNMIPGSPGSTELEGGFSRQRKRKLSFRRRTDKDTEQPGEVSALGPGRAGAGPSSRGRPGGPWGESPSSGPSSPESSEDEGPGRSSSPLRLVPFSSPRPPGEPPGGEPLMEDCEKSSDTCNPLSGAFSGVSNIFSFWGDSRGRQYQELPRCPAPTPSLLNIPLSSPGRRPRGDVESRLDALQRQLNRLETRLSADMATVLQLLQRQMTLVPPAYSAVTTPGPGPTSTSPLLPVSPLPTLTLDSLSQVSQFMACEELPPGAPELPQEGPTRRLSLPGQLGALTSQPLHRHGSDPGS
Sequence of Cytochrome P450 2D6 (P10635 whole entry): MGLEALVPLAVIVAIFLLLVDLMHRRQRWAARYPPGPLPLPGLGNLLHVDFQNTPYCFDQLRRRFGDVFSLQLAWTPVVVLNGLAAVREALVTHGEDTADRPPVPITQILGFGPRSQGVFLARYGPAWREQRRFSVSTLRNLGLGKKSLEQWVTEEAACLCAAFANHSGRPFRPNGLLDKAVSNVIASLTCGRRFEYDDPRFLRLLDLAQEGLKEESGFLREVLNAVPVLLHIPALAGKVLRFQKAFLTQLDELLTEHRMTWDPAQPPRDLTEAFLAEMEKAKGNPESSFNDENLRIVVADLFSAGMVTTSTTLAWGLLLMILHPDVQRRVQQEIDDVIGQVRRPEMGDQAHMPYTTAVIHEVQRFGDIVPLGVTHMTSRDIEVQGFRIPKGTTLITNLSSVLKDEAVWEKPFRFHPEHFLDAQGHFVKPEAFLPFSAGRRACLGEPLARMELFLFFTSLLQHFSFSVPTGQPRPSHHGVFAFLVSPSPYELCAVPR
Sequence of 3',5'-cyclic-AMP phosphodiesterase 4A (P27815 whole entry): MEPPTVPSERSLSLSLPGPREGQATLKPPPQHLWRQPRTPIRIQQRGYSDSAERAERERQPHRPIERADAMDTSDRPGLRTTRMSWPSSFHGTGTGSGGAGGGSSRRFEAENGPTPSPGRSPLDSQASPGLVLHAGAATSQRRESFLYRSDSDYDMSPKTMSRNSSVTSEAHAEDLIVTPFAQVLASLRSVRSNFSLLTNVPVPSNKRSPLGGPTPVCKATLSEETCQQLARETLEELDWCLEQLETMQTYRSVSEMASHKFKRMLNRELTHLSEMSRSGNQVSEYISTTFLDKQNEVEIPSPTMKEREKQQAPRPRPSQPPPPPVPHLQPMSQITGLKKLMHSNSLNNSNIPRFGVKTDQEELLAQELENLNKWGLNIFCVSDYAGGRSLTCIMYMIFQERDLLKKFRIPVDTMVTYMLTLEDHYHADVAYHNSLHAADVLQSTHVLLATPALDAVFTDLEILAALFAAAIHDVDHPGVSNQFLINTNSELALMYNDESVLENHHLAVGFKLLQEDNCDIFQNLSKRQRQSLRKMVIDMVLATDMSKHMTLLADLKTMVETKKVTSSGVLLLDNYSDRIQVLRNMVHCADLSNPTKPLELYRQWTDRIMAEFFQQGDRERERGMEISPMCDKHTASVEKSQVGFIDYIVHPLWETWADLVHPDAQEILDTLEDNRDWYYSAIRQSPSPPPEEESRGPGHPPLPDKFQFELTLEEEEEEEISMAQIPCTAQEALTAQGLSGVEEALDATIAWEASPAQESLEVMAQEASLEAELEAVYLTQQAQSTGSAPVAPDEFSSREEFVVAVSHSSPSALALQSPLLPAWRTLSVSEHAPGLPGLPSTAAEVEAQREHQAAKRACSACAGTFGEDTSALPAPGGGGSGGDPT
Sequence of Cytochrome P450 3A4 (P08684 whole entry, canonical isoform): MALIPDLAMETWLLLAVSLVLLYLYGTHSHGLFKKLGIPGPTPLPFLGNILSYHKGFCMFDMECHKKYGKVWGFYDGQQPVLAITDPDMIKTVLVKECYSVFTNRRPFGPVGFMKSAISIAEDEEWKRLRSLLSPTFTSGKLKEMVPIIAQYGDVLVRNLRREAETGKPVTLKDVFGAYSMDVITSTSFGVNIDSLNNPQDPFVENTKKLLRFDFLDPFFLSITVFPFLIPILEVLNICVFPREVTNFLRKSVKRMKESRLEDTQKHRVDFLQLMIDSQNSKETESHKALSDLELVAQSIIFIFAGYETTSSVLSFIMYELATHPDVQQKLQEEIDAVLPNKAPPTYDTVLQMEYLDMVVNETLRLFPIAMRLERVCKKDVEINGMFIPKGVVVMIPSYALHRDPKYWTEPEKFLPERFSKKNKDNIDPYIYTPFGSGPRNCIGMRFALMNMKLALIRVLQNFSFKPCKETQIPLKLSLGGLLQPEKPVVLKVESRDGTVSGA
Sequence of Cytochrome P450 2C19 (P33261 whole entry): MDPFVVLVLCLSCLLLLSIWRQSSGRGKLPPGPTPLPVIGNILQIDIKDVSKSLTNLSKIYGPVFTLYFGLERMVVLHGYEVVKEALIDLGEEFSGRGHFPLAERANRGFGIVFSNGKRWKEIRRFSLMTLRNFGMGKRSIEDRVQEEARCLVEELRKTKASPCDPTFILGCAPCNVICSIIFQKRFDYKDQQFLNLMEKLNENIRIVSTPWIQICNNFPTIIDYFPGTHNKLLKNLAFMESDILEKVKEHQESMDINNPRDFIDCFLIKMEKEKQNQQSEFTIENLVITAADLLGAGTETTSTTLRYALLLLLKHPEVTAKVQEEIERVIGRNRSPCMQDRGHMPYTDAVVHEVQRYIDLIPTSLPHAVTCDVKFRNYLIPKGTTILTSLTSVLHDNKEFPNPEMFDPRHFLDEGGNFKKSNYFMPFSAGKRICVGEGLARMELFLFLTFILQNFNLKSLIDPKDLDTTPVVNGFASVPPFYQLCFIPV

## Cc1ccc(O)c(C(=O)N[C@H]2CC[C@@H](NC(=O)c3cc(F)cnc3Oc3cccc(-c4ccc(CN5C[C@@H](C)N[C@@H](C)C5)cc4CN4CCOCC4)c3)CC2)c1
Rattus norvegicus [1]
  Activity: 14 nM
Rattus norvegicus [2]
  Activity: 33 nM
[3]
  fraction unbound: 0.013
[4]
  IC50: 0.0251 nM
[5]
  log K: 1.88
Rattus norvegicus [6]
  ED80: 0.6 µg/kg
Blood [7]
  IC50: 0.501 nM
[8]
  hepatocyte CLint: 13 µL/min/1e6 cells
[9]
  logD: 2.8
Rattus norvegicus [10]
  inhibition: Active
Rattus norvegicus [11]
  ED80: 78 nM
[12]
  clearance: 19 mL/min/kg
[13]
  Vd: 13 L/kg
Rattus norvegicus [14]
  Activity: 26 nM
[15]
  microsomal CLint: 78 µL/min/mg
[16]
  half-life: 9 h
Rattus norvegicus [17]
  Activity: 88 nM
[18]
  IC50: 6310 nM
[19]
  solubility: 213 µM (≈ 163 µg/mL)
Rattus norvegicus [20]
  Vz/F: 30 L/kg
[21]
  Vd: 16 L/kg
[22]
  bioavailability: < 16%
Rattus norvegicus [23]
  inhibition: Active
[24]
  fraction unbound: 0.083
Rattus norvegicus [25]
  ED80: 60 µg/mL (≈ 78.4 µM)
Blood [26]
  IC50: 12.6 nM
Rattus norvegicus [27]
  Activity: 9 nM
[28]
  bioavailability: 6%
[29]
  IC50: < 10 nM
Rattus norvegicus [30]
  Activity: 123 nM
[31]
  clearance: 50 mL/min/kg
[32]
  half-life: 7 h
Rattus norvegicus [33]
  inhibition: Active
[34]
  Vd/F: 25 L/kg
Rattus norvegicus [35]
  inhibition: Active
[36]
  half-life: 15 h
PBMC
  IC50: 0.0398 nM
Rattus norvegicus [37]
  Activity: 5 nM

## Cc1cc(C(=O)N[C@H]2CC[C@@H](NC(=O)c3cc(F)cnc3Oc3cccc(-c4ccc(O)cc4CN4CCOCC4)c3)CC2)nn1C
[3]
  fraction unbound: 0.056
[8]
  hepatocyte CLint: 120 µL/min/1e6 cells
[9]
  logD: 3.1
Cytochrome P450 3A4
  IC50: 501 nM
CYP (isoform not stated)
  inhibition at 50 µM: 73%
[15]
  microsomal CLint: > 150 µL/min/mg
[18]
  IC50: 31600 nM
[19]
  solubility: 250 µM (≈ 161 µg/mL)
Rattus norvegicus [20]
  Vz/F: 76 L/kg
[21]
  Vd: 2.6 L/kg
Rattus norvegicus [38]
  inhibition: Active
Rattus norvegicus [23]
  inhibition (INH): 37%
[24]
  fraction unbound: 0.1
Cytochrome P450 2C19
  IC50: 6310 nM
[31]
  clearance: 69 mL/min/kg
[32]
  half-life: 13 h
Rattus norvegicus [33]
  inhibition: Active
Rattus norvegicus [35]
  inhibition: Active
Cytochrome P450 2D6
  IC50: > 10000 nM
Cytochrome P450 2C9
  IC50: 251 nM
PBMC
  IC50: 0.0631 nM
